# Laboratory results taken from PMC7932028 (European journal of medicinal chemistry, 2020).
# Tested on: S. aureus strain 29213
# Test: Whole cell growth inhibition
# Format: cell-based
# Settings: Staphylococcus aureus, 29213, 18 h, read-out: MIC (whole cell growth inhibition)
# Method in brief: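 Racemic test compounds were assayed against CLSI-standardized S. aureus cultures. Growth was scored by turbidity at 600 nm and by visual inspection. The MIC was taken as the lowest concentration with no growth after 18 h incubation. There were n = 2 independent assays, each with duplicate technical replicates, and values are given with SEM.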
row,Structure (SMILES),MIC
1,COc1cc(Cc2cnc(N)nc2N)cc(/C=C/C(=O)N2N=Cc3ccccc3C2c2ccc(C)cc2)c1OC (stereo not drawn) [11j],0.046 to 0.187 µg/mL
2,CCCC1c2ccccc2C=NN1C(=O)/C=C/c1cc(Cc2cnc(N)nc2N)cc(OC)c1OC (stereo not drawn) [11a],0.0625 to 0.25 µg/mL
3,"CCCC1c2cc(C)c(C)cc2C=NN1C(=O)/C=C/c1cc(Cc2cnc(N)nc2N)cc(OC)c1OC (racemic) [13b, (±)-(E)-3-(5-((2,4-Diaminopyrimidin-5-yl)methyl)-2,3-dimethoxyphenyl)-1-(6,7-dimethyl-1-propylphthalazin-2(1H)-yl) prop-2-en-1-one]",0.5 to 1 µg/mL
